# Published values of several laboratories.
# Matrix: Caco-2
SMILES,setting,Papp A→B [×10⁻⁶ cm/s]
N#Cc1ccc(C[C@H](Nc2nnc(-c3ccc(F)cc3)o2)C(=O)N2CCc3ccccc32)cc1,"100 µM, 2 h",62.9
CNS(=O)(=O)Cc1ccc2[nH]cc(CCN(C)C)c2c1,"5 µM, 2 h",0.36
COc1ccc(CCC(=O)c2c(O)cc(O[C@@H]3O[C@H](CO)[C@@H](O)[C@H](O)[C@H]3O[C@@H]3O[C@@H](C)[C@H](O)[C@@H](O)[C@H]3O)cc2O)cc1O,"100 µg/mL, 2 h",17
O=c1c2cc(Cl)c(CO)cc2[nH]c(=S)n1Cc1cccnc1,"10 µM, 90 min, pH 7.4",12.3
COc1ccc(-c2cc(=O)c3c(O)cc(O[C@@H]4O[C@H](CO[C@@H]5O[C@@H](C)[C@H](O)[C@@H](O)[C@H]5O)[C@@H](O)[C@H](O)[C@H]4O)cc3o2)cc1O,"100 µg/mL, 2 h",45.2
Nc1nc2c(ncn2COCCO)c(=O)[nH]1,"5 µM, 2 h",0.18
O=c1cc(-c2ccc(O)c(O)c2)oc2cc(O)cc(O)c12,"100 µg/mL, 2 h",7.1
CN/C(=N/CCSCc1nc[nH]c1C)NC#N,"5 µM, 2 h",0.55
CC(C)NCC(O)COc1cccc2ccccc12 (centres unmarked),"10 µM, 2 h",29.7
CCN1CCCC1CNC(=O)c1cc(S(N)(=O)=O)ccc1OC (centres unmarked),"5 µM, 2 h",0.16
Oc1cc(O)c2c(c1)O[C@H](c1ccc(O)c(O)c1)[C@H](O)C2,"100 µg/mL, 2 h",1.26
CC(C)NCC(O)COc1cccc2ccccc12 (centres unmarked),"5 µM, 2 h",12.6
O=c1c2cc(Cl)ccc2[nH]c(=S)n1Cc1ccc(-c2nnn[nH]2)nc1,"10 µM, 90 min, pH 7.4",< 0.51
C[C@@H]1O[C@@H](OC[C@H]2O[C@@H](Oc3c(-c4ccc(O)c(O)c4)oc4cc(O)cc(O)c4c3=O)[C@H](O)[C@@H](O)[C@@H]2O)[C@H](O)[C@H](O)[C@H]1O,100 µg/mL,0.304
O=C(NCc1nc(-c2ccc(C(F)(F)F)cc2)cs1)[C@H]1CCCN(C(=O)COCCN2CCCCC2)C1,pH 7.4,3.9
CCCCCCOC(=O)NC(=N)c1ccc(NCc2nc3cc(C(=O)N(CCC(=O)OCC)c4ccccn4)ccc3n2C)cc1,"5 µM, 2 h",0.0021
O=c1cc(-c2ccc(O)cc2)oc2c([C@@H]3O[C@H](CO)[C@@H](O)[C@H](O)[C@H]3O)c(O)cc(O)c12,50 µg/mL,0.254
N#C[C@@]1(c2ccc3c(N)ncnn23)O[C@H](CO)[C@@H](O)[C@H]1O,"10 µM, 2 h",3.8
O=c1c2cc(Cl)ncc2[nH]c(=S)n1Cc1cccnc1,"10 µM, 90 min, pH 7.4",34.6
O=c1c(O[C@@H]2O[C@H](CO)[C@H](O)[C@H](O)[C@H]2O)c(-c2ccc(O)c(O)c2)oc2cc(O)cc(O)c12,50 µg/mL,0.256
CNC(C)(C)COCC(=O)N1CCC[C@H](C(=O)NCc2nc(-c3ccc(C(F)(F)F)cc3)cs2)C1,pH 7.4,0.19
Cc1ccc(N(c2ccc(NC(=O)CN(C)c3ccccc3N3CCCC3=O)cc2)C(C)C)cc1,,1.09
N#Cc1ccc(C[C@H](NC(=O)c2cc3cc(F)ccc3[nH]2)C(=O)N2CCc3ccccc32)cc1,"100 µM, 2 h",1.2
CCOCC(=O)N1CCC[C@H](C(=O)NCc2nc(-c3ccc(C#N)nc3)cs2)C1,pH 7.4,13
N#Cc1ccc(C[C@H](Nc2c(Nc3ccc(Br)cc3)c(=O)c2=O)C(=O)N2CCc3ccccc32)cc1,"100 µM, 2 h",2
CC(=O)OCc1cc2[nH]c(=S)n(Cc3cccnc3)c(=O)c2cc1Cl,"10 µM, 90 min, pH 7.4",0.6
O=C(N[C@@H](c1ccccc1)[C@H]1CCCN1)C1=CN(c2ncnc3[nH]ccc23)CCS1,"10 µM, pH 6.5",< 0.3
COc1ccc([C@@H]2CC(=O)c3c(O)cc(O)cc3O2)cc1O,"100 µg/mL, 2 h",3.95
CC(C)C(=O)OCc1cc2[nH]c(=S)n(Cc3cccnc3)c(=O)c2cc1Cl,"10 µM, 90 min, pH 7.4",1.4
NCCOCC(=O)N1CCC[C@H](C(=O)NCc2nc(-c3ccc(C(F)(F)F)cc3)cs2)C1,pH 7.4,0.1
C[C@@H]1O[C@@H](O[C@H]2[C@H](Oc3cc(O)c4c(c3)O[C@H](c3ccc(O)cc3)CC4=O)O[C@H](CO)[C@@H](O)[C@@H]2O)[C@H](O)[C@H](O)[C@H]1O,"100 µg/mL, 2 h",21
O=C(NCc1nc(-c2ccc(C(F)(F)F)cc2)cs1)[C@H]1CCCN(C(=O)CO[C@H]2CCCNC2)C1,pH 7.4,0.15
O=C(O)[C@H]1O[C@@H](Oc2cc3oc(-c4ccccc4)cc(=O)c3c(O)c2O)[C@H](O)[C@@H](O)[C@@H]1O,"100 µg/mL, 2 h",10.8
CCONC(=O)N1CCC[C@H](C(=O)NCc2nc(-c3ccc(C#N)cc3)cs2)C1,pH 7.4,6.5
O=c1c(-c2ccc(O)cc2)coc2c([C@@H]3O[C@H](CO)[C@@H](O)[C@H](O)[C@H]3O)c(O)ccc12,"100 µg/mL, 2 h",45.7
